logP, nH and EC50 data for 14 compounds are collected here from ChEMBL document CHEMBL1127507, “Search for the pharmacophore of bispyridinium-type allosteric modulators of muscarinic receptors” (J Med Chem, 1994).

Series [1] in a line: Partition coefficient (logP). The class given is physicochemical. The conditions noted are these: octanol/water. The method in brief:
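Compound at 5×10^-5 M in octanol-saturated Na2HPO4 buffer pH 7.4, absorbance at 290 nm; 0.7 mL shaken 2 h with equal volume buffer-saturated octanol, centrifuged, aqueous absorbance remeasured; partition coefficient and log P from absorbance difference.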

The target in series [2] is T1, Muscarinic acetylcholine receptor M2 (Sus scrofa) (UniProt P06199).
T1 sequence (whole entry): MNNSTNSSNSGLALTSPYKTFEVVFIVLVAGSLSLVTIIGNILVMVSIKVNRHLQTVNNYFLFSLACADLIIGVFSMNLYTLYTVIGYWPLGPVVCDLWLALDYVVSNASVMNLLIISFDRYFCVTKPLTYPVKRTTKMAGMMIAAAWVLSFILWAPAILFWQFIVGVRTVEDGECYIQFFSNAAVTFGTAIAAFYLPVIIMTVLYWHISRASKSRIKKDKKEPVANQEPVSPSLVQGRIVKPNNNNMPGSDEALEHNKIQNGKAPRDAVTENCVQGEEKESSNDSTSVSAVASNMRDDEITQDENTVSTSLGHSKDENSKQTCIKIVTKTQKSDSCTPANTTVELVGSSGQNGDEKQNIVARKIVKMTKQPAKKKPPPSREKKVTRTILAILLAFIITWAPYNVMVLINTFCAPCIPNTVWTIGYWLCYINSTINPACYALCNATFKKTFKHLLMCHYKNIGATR
Description: Hill coefficient, slope factors of reduction in dissociation rate of [3H]NMS from M2 receptor of pig heart. Summed up:
(§1)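 Porcine ventricular membranes (sucrose homogenate, 80000g pellet in 50 mM Tris-HCl pH 7.4) preincubated 30 min with 0.2 nM [3H]NMS in 3 mM MgHPO4/50 mM Tris-HCl, pH 7.3, 37 °C; dissociation started with 1 μM atropine plus compound. Residual binding at 4 min (two-point) gave k-1; sigmoid fit yielded EC50 and slope; filtration, scintillation; n=3-5.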

In series [3] the target is T2, Muscarinic acetylcholine receptor M2 (Sus scrofa, UniProt P06199).
T2 sequence (P06199 whole entry): T1 sequence (whole entry)
Description: Reduction of dissociation rate of [3H]N-methylscopolamine ([3H]NMS) from muscarinic acetylcholine receptor M2 of pig heart. Summed up: as §1

Where “and” joins values, the source holds several entries; their conditions need not be identical. Equal values may be shown once.

For `CO/N=C/c1cc[n+](CCC[n+]2ccc(/C=N/OCc3c(Cl)cccc3Cl)cc2)cc1`, the logP in series [1] is -2. Also, the nH in series [2] was 1.2. Moreover, a half-maximal effect in series [3] (EC50) was put at 4.5 µM.
Compound `CC[N+](CC)(CC)CCC[n+]1ccc(/C=N/OCc2c(Cl)cccc2Cl)cc1` returned a logP in series [1] of 1.4. In series [2], the nH worked out at 0.9. In series [3], this compound returned a concentration giving a half-maximal response (EC50) of 23 µM.
In series [2], `N#Cc1cc[n+](CCC[n+]2ccc(/C=N/OCc3c(Cl)cccc3Cl)cc2)cc1` came in with a nH of 1.1. Moreover, the EC50 in series [3] amounted to 17 µM.
In series [3], `CO/N=C/c1cc[n+](CCC[n+]2ccc(/C=N/OC)cc2)cc1` came in with an EC50 of over 1000 µM.
`Cc1cc[n+](CCC[n+]2ccc(/C=N/OCc3c(Cl)cccc3Cl)cc2)cc1` came in with a lipophilicity (logP) in series [1] of 1.3. For the same compound, the nH in series [2] was 1.1. Also, it took 12 µM to reach a half-maximal effect in series [3] (EC50).
`O/N=C/c1cc[n+](CCC[n+]2ccc(/C=N/O)cc2)cc1` [TRIMEDOXIME] displayed a half-maximal effective concentration (EC50) in series [3] of over 1000 µM.
For the compound `C[N+](C)(C)CCC[n+]1ccc(/C=N/OCc2c(Cl)cccc2Cl)cc1`, the logP in series [1] stood at 1.7. Also, in series [2], the nH was 1.5 and 1.3. The compound further had an EC50 in series [3] of 25 µM.
Take `Clc1cccc(Cl)c1CO/N=C/c1cc[n+](CCC[n+]2ccc(/C=N/OCc3c(Cl)cccc3Cl)cc2)cc1`: the log partition coefficient (logP) in series [1] turned out to be 0.6. The nH in series [2] came out at 1.7. Moreover, the midpoint of the response in series [3], the EC50, lay at 4.7 µM.
Turning to `CN(C)c1cc[n+](CCC[n+]2ccc(/C=N/OCc3c(Cl)cccc3Cl)cc2)cc1`, the logP in series [1] came out at 1.5. In series [2], this compound registered a nH of 1.3. The compound also gave a concentration giving a half-maximal response (EC50) in series [3] of 4.2 µM.
In series [1], `Clc1cccc(Cl)c1CO/N=C/c1cc[n+](CCCc2ccccc2)cc1` yielded a log partition coefficient (logP) of 0.5. The nH in series [2] was found to be 1.2. For the same compound, in series [3], a half-maximal effect (EC50) was put at 9.4 µM.
In turn, `COc1ccc(CCC[n+]2ccc(/C=N/OCc3c(Cl)cccc3Cl)cc2)cc1` yielded a logP in series [1] of 0.3. This compound also gave a nH in series [2] of 1.5. A half-maximal response in series [3] (EC50) required 6 µM.
In turn, `CCC[n+]1ccc(/C=N/OCc2c(Cl)cccc2Cl)cc1` came in with a logP in series [1] of 0.6. For the same compound, the nH in series [2] came out at 1.2. In addition, in series [3], the half-maximal effective concentration (EC50) turned out to be 26 µM.
Take `O/N=C/c1cc[n+](CCC[n+]2ccc(/C=N/OCc3c(Cl)cccc3Cl)cc2)cc1`: the logP in series [1] is 1.7. The nH in series [2] is 1.3. The compound further gave a half-maximal effective concentration (EC50) in series [3] of 11 µM.
With `Clc1cccc(Cl)c1CO/N=C/c1cc[n+](CCC[n+]2ccccc2)cc1`, the nH in series [2] worked out at 1.2. In addition, the midpoint of the response in series [3], the EC50, lay at 21 µM.
